The record followed here is ChEMBL document CHEMBL3286381 (J Med Chem, 2014).

Experiment [1] concerns the target T1, Ectonucleotide pyrophosphatase/phosphodiesterase family member 1 (Homo sapiens, UniProt P22413).
T1 sequence (P22413 whole entry): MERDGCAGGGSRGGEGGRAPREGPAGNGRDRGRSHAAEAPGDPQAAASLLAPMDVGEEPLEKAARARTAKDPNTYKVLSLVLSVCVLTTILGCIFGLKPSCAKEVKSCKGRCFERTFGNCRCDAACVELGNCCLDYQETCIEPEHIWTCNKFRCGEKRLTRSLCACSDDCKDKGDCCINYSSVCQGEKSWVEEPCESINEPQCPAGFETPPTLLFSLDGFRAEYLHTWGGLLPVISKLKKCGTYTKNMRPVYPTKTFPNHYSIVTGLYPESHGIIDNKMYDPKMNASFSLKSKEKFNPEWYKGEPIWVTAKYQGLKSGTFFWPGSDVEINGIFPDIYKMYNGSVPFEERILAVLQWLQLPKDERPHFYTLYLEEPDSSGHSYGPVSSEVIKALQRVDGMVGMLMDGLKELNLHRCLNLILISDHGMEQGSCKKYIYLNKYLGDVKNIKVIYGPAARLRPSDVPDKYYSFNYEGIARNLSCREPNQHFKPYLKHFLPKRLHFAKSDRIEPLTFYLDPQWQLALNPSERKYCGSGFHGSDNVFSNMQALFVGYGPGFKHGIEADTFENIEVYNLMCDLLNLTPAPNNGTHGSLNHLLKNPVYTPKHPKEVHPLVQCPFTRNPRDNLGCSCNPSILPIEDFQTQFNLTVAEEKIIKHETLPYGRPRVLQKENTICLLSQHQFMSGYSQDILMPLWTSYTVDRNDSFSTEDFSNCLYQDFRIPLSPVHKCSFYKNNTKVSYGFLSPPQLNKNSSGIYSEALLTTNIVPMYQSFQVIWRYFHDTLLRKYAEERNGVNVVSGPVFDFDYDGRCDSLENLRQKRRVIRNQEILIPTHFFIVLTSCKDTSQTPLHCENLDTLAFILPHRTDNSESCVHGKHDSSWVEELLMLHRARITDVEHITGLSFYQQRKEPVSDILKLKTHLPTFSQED
The experiment is described as follows: Mixed type inhibition of human NPP1 using pNP-TMP as substrate assessed as dissociation constant for enzyme-inhibitor-substrate complex after 20 mins by Dixon and Cornish-Bowden method. An outline of the steps:
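Human NPP1 (COS-7 lysate) is tested with pNP-TMP hydrolysis at 37 °C in pH 8.5 Tris buffer, reading p-nitrophenol at […]. Substrate is 25, 50 and 100 μM, and inhibitor is 0, 25, 50 and 100 μM. Inhibition type, Ki and Ki′ (EIS complex dissociation constant) come from Dixon and Cornish–Bowden plots of three independent experiments.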

Experiment [2] deals with T2, P2Y purinoceptor 11 (Homo sapiens, UniProt Q96G91).
T2 sequence (Q96G91 whole entry): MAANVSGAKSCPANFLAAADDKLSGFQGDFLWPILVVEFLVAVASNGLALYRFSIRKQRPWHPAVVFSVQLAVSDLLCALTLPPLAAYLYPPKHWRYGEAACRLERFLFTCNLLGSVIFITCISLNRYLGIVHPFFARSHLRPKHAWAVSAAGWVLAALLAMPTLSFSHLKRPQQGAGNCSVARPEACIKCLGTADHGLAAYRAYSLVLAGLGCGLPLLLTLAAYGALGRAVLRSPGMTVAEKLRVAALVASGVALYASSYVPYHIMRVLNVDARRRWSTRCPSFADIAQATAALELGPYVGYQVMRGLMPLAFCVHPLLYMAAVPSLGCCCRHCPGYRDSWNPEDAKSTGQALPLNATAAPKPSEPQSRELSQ
Briefly: Agonist activity at human P2Y11 receptor expressed in human 1321N1 cells assessed as increase of intracellular calcium level after 30 mins using fura-2 AM by fluorescence assay. It is filed as functional, cell-based. A general note: Calcium assays in cells follow changes in intracellular calcium, usually with a dye or a luminescent sensor.

For orientation: Ki means the dissociation constant of the complex between target and ligand, obtained from inhibition or displacement. As for `Nc1ncnc2c1ncn2[C@@H]1O[C@H](CO[P@](O)(=S)OP(=O)(O)CP(=O)(O)O)[C@@H](O)[C@H]1O`, the Ki in experiment [1] is 4500 nM.
A word on the EC50: it is the concentration that produces a half-maximal response. On to `Nc1ncnc2c1ncn2[C@@H]1O[C@H](CO[P@@](O)(=S)OP(=O)(O)CP(=O)(O)O)[C@@H](O)[C@H]1O`, for which the EC50 in experiment [2] worked out at 900 nM.
